High-throughput results as filed in PubChem.
The list is not random: actives were taken first. Their share in the collection is about 9.2%.
ERa coact inh – blocks coactivator binding to human estrogen receptor alpha; inhibition, % at 25.6 µM; TR-FRET ER-alpha LBD / SRC-1 peptide, estradiol-bound; 1.7% of 86,000 active; in the data active means inhibition above about 50%;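 further: 0% = receptor plus peptide control and 100% = peptide only without receptor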
HUVEC prolif 384 – blocks proliferation of human endothelial cells | AID 648 | 1.1% of 86,000 active | viability, % at 10 µM (by protocol) | HUVEC proliferation, CellTiter-Glo luminescence, 72 h; hits give low values;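 active means viability at or below 30%; inactive means viability above 30%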;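 further: 100% = median luminescence of DMSO-only cell control wells on each plate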
ERb coact inh – blocks coactivator binding to human estrogen receptor beta; TR-FRET ER-beta LBD / SRC1-Cy5 peptide binding; receptor agonist-loaded with 1 µM estradiol; 1.3% of 86,000 active; AID 633; Q92731; inhibition, % at 25.6 µM;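 active means compounds whose percent inhibition of the receptor-coactivator binding signal exceeds about 50% in the single-dose screen, limit read from the data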;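 further: 0% = receptor plus peptide wells without compound and 100% = peptide-only wells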
Target sequence (Q92731 whole entry, looked up, the tested form may be a part): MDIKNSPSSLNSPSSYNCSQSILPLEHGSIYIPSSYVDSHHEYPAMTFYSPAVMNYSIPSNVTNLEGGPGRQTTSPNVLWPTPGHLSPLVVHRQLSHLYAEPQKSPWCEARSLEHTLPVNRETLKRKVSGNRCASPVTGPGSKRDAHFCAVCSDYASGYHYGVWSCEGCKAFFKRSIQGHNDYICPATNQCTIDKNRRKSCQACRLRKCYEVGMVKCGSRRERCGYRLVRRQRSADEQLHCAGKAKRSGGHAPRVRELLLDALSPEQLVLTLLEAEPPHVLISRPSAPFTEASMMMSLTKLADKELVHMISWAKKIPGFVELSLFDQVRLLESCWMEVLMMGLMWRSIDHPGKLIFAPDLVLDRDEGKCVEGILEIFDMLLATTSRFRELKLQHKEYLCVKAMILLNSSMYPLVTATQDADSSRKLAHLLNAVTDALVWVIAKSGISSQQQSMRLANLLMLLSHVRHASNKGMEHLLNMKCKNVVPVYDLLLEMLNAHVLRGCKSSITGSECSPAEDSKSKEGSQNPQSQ
Fibroblast inh – blocks proliferation of human lung fibroblasts; LL 47 human lung fibroblast viability, ATP luminescence; hits give low values; viability, % at 10 µM; 1.1% of 85,000 active; AID 719;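 active means viability at or below 50% in the single dose screen; inactive means viability above 50%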;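 further: compound exposure lasted 72 h before the ATP readout; 100% = median luminescence of untreated cell-only wells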
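Assay system: human lung fibroblast line LL 47, low passage. Input: 1,150 fibroblasts seeded per well. Times: overnight cell rest, 72 h compound treatment at 37 °C. Evaluation: % viability of median cell-only signal. Technique: luminescent ATP detection, CellTiter-Glo. Control set: cell-only wells, no compound.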
H69AR growth 86K – growth inhibitors of human H69AR lung tumor cells; 6% of 85,000 active; viability, % at 10 µM; H69AR lung tumor viability, ATP luminescence, 72 h; hits give low values;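 active means viability at or below 40%; inactive means viability above 40%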;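 further: multidrug resistant small cell line overexpressing MRP-1 efflux transporter; 100% = mean luminescence of untreated control wells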
ERa SRC1 pot – ER-alpha (human) coactivator binding potentiation; TR-FRET ERalpha-LBD/SRC-Cy5 coactivator binding, 2 h; 100 = basal binding, no effect; P03372; 1.3% of 86,000 active; AID 639; coactivator binding (% of control), % at 25.6 µM; in the data active means activity above about 200%;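 further: binding measured in presence of low estradiol as agonist stimulus; 0% = peptide alone without receptor and 100% = receptor with peptide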
Starred values were filed as active, the others as inactive; [ ] = remark or other dose.

What do the screens show for `CC(=O)N1CCN(c2ccc(Nc3ncnc4c3oc3ccccc34)cc2)CC1`?
ERa coact inh: 56.2*[fluorescence artefact?]; HUVEC prolif 384: 49.8; ERb coact inh: 60.8*[fluorescence artefact?]; Fibroblast inh: 86.8; H69AR growth 86K: 44.6; ERa SRC1 pot: 34.5

How did O=C(CSc1nnc2c3c4c(sc3ncn12)CCCC4)NCc1ccco1 do in these assays?
ERa coact inh: 8.9; HUVEC prolif 384: 90.3; ERb coact inh: 11.3; Fibroblast inh: 101.6; H69AR growth 86K: 28.4*; ERa SRC1 pot: 135.4

How did COC(=O)c1ccc2c(=O)n(CCN3CCOCC3)c(SCC(=O)C(C)(C)C)nc2c1 do in these assays?
ERa coact inh: 9.5; HUVEC prolif 384: 78.0; ERb coact inh: 3.7; Fibroblast inh: 105.8; H69AR growth 86K: 72.7; ERa SRC1 pot: 786.4*[fluorescence artefact?]

How did Cc1ccc(NC(=O)/C(=C/c2cccc([N+](=O)[O-])c2)NC(=O)C2CCCCC2)c(C)c1 do in these assays?
ERa coact inh: 54.9*; HUVEC prolif 384: 33.0; ERb coact inh: 28.5; Fibroblast inh: 9.6*; H69AR growth 86K: 26.7*; ERa SRC1 pot: 63.5

Results for CCOC(=O)C1=C(C)NC2=C(C(=O)CC(c3cccs3)C2)C1c1cccs1 (configuration not stated) ?
ERa coact inh: -7.4; HUVEC prolif 384: 41.5; ERb coact inh: 1.8; Fibroblast inh: 57.5; H69AR growth 86K: 15.0*; ERa SRC1 pot: 142.5

How did C1=CC2c3ccccc3NC(c3ccncc3)C2C1 (configuration not stated) do in these assays?
ERa coact inh: 39.8; HUVEC prolif 384: 85.3; ERb coact inh: 40.2; Fibroblast inh: 84.2; H69AR growth 86K: 84.9; ERa SRC1 pot: 39.3

How did CCCOc1ccc(-c2nnn(CC(=O)Nc3cccc(C(=O)OC)c3)n2)cc1 do in these assays?
ERa coact inh: 19.9; HUVEC prolif 384: 104.7; ERb coact inh: 13.9; Fibroblast inh: 75.7; H69AR growth 86K: 38.5*; ERa SRC1 pot: 85.8

What do the screens show for `Cc1nn(C(C)C(=O)NCc2ccccc2Cl)c(=O)c2c1sc1ccccc12` (configuration not stated)?
ERa coact inh: -0.1; HUVEC prolif 384: 107.0; ERb coact inh: 3.1; Fibroblast inh: 99.4; H69AR growth 86K: 105.6; ERa SRC1 pot: 176.7

Results for CN1/C(=C/C(=O)c2nc(S(C)(=O)=O)ncc2Cl)C(C)(C)c2ccccc21 ?
ERa coact inh: 1.4; HUVEC prolif 384: 24.3; ERb coact inh: 5.3; Fibroblast inh: 18.5*; H69AR growth 86K: 0.6*; ERa SRC1 pot: 78.6

Results for S=c1[nH]nc(-c2cc(-c3ccco3)[nH]n2)n1-c1ccccc1Cl ?
ERa coact inh: 33.1; HUVEC prolif 384: 95.5; ERb coact inh: 50.4*; Fibroblast inh: 98.0; H69AR growth 86K: 40.4; ERa SRC1 pot: 43.3

What do the screens show for `CS(=O)(=O)NCc1nnc(SCC(=O)NC2CCCCC2)n1-c1ccc(F)cc1`?
ERa coact inh: 5.1; HUVEC prolif 384: 96.5; ERb coact inh: -3.3; Fibroblast inh: 99.6; H69AR growth 86K: 100.3; ERa SRC1 pot: 102.3

What do the screens show for `CC(=O)c1n[nH]nc1NC(=O)c1ccccc1`?
ERa coact inh: -2.8; HUVEC prolif 384: 107.0; ERb coact inh: -11.5; Fibroblast inh: 99.6; H69AR growth 86K: 103.6; ERa SRC1 pot: 114.0

How did COc1ccc(S(=O)(=O)N2CCCN(CC(=O)Nc3cc(NC(C)=O)ccc3OC)CC2)cc1 do in these assays?
ERa coact inh: -3.2; HUVEC prolif 384: 90.0; ERb coact inh: -5.1; Fibroblast inh: 98.3; H69AR growth 86K: 58.9; ERa SRC1 pot: 112.9

Results for CC1CCCN(Cc2cccc(Oc3ccccc3)c2)C1 (configuration not stated) ?
ERa coact inh: -4.1; HUVEC prolif 384: 91.0; ERb coact inh: 6.1; Fibroblast inh: 96.3; H69AR growth 86K: 94.5; ERa SRC1 pot: 99.4

What do the screens show for `O=C1C=C(Nc2ccccc2O)c2ccccc2C1=O`?
ERa coact inh: -9.3; HUVEC prolif 384: 4.7*; ERb coact inh: -9.7; Fibroblast inh: 13.0*; H69AR growth 86K: 7.9*; ERa SRC1 pot: 112.6

What do the screens show for `NS(=O)(=O)c1ccc(Nc2nc(-c3ccc(O)cc3O)cs2)cc1`?
ERa coact inh: 36.4; HUVEC prolif 384: 92.7; ERb coact inh: 41.6; Fibroblast inh: 100.6; H69AR growth 86K: 58.4; ERa SRC1 pot: 49.9

Results for COCCCn1c(SCC(=O)NCc2ccco2)nc2sc3c(c2c1=O)CCC3 ?
ERa coact inh: 9.1; HUVEC prolif 384: 72.2; ERb coact inh: 8.4; Fibroblast inh: 95.5; H69AR growth 86K: 60.7; ERa SRC1 pot: 104.8

Results for CC(CN1CCCC1)OC(=O)COc1ccccc1 (configuration not stated) ?
ERa coact inh: 1.7; HUVEC prolif 384: 102.2; ERb coact inh: -2.4; Fibroblast inh: 114.5; H69AR growth 86K: 97.6; ERa SRC1 pot: 110.6

Results for Cc1ccc(C2C=C(c3ccc4c(c3)OCO4)Nc3ncnn32)cc1 (configuration not stated) ?
ERa coact inh: -0.9; HUVEC prolif 384: 114.8; ERb coact inh: -4.1; H69AR growth 86K: 83.2; ERa SRC1 pot: 88.2

Results for CCCOC(=O)c1ccc(Oc2c(-c3ccc(O)cc3O)n[nH]c2C)cc1 ?
ERa coact inh: -2.7; HUVEC prolif 384: 55.9; ERb coact inh: -10.2; Fibroblast inh: 99.1; H69AR growth 86K: 59.1; ERa SRC1 pot: 50.5

What do the screens show for `CC(C)(C)C(=O)CNS(=O)(=O)c1ccc(S(=O)(=O)NC2CCCC2)cc1`?
ERa coact inh: 5.8; HUVEC prolif 384: 99.5; ERb coact inh: 2.5; Fibroblast inh: 99.7; H69AR growth 86K: 89.1; ERa SRC1 pot: 283.5*[fluorescence artefact?]

How did O=C(Nc1ccon1)c1cccc(S(=O)(=O)N2CCCC2)c1 do in these assays?
ERa coact inh: -3.0; HUVEC prolif 384: 105.0; ERb coact inh: -3.9; Fibroblast inh: 102.0; H69AR growth 86K: 86.2; ERa SRC1 pot: 111.9

How did CCOC(=O)c1ccc2nc(NC(=O)c3ccco3)sc2c1 do in these assays?
ERa coact inh: 4.8; HUVEC prolif 384: 95.4; ERb coact inh: -1.5; Fibroblast inh: 89.0; H69AR growth 86K: 57.9; ERa SRC1 pot: 105.4

How did CCCCCCNC(=O)CC(c1ccccc1)c1cc(Br)ccc1O (configuration not stated) do in these assays?
ERa coact inh: -16.8; HUVEC prolif 384: 11.4*; ERb coact inh: 0.0; Fibroblast inh: 93.8; H69AR growth 86K: 47.3; ERa SRC1 pot: 82.5

What do the screens show for `CCOc1ccc(-c2nnc3sc(-c4ccccc4OC)nn23)cc1`?
ERa coact inh: -27.5; HUVEC prolif 384: 107.2; ERb coact inh: 4.0; Fibroblast inh: 100.0; H69AR growth 86K: 93.9; ERa SRC1 pot: 940.9*[fluorescence artefact?]

How did COc1ccc2nc(NC(=O)c3cnccn3)sc2c1 do in these assays?
ERa coact inh: 75.1*[fluorescence artefact?]; HUVEC prolif 384: 76.0; ERb coact inh: 49.9; Fibroblast inh: 91.0; H69AR growth 86K: 54.2; ERa SRC1 pot: 46.1

How did O=C(CCc1ccc(S(=O)(=O)N2CCOCC2)cc1)N1CCN(Cc2ccc3c(c2)OCO3)CC1 do in these assays?
ERa coact inh: 0.4; HUVEC prolif 384: 100.6; ERb coact inh: -6.3; Fibroblast inh: 97.4; H69AR growth 86K: 73.4; ERa SRC1 pot: 91.2

How did COc1ccccc1-c1c(C)nn2c(N3CCC4(CC3)OCCO4)cc(C)nc12 do in these assays?
ERa coact inh: -6.6; HUVEC prolif 384: 96.9; ERb coact inh: -7.4; Fibroblast inh: 87.9; H69AR growth 86K: 42.8; ERa SRC1 pot: 115.5
